Lmaj promast: reduces viability of Leishmania major promastigotes; resazurin fluorescence viability; inhibition, % at 10 µM; 200,000 compounds, 9% hits; in the data active means inhibition above about 50%;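 further: promastigotes grown with compound for 44 hours at 28 °C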
MT stabilizer: microtubule stabilization, imaging screen. HeLa tubulin immunostaining HCS, 24 h; share of cells brighter than vehicle mean+2SD. % tubulin-high responders, % at 10 µM. 200,000 compounds, 0.83% hits;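 active means plate Z-score above 3 for both tubulin-high and condensed-nucleus cell shares, with cell loss under 80%, at 10 µM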;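 further: anti alpha tubulin signal scored within the nucleus-defined area of each cell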
Autophagy HCS: alters autophagy in cells; MEF GFP-LC3 puncta imaging; test concentration mostly 10 µM; 190,000 compounds, 0.98% hits; calls only at 10 µM (by protocol); AID 463193;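 active means percentage of spot-positive cells more than 3 SD above its plate mean, without a fluorescence outlier flag or 80% toxicity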
Dynein transport: blocks dynein driven cargo transport along microtubules; 3617.4 mouse cells, GR-EGFP nuclear translocation imaging; test concentration mostly 20 µM; stimulated with dexamethasone, 1 µM; hits give low values; z-score, hits read low; 220,000 compounds, 0.47% hits;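 active means plate z-score of nuclear minus cytoplasmic receptor signal below a set negative limit, without overly bright fluorescence or cell loss, cut at about -3.5 in these data, passing the limit was not always enough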;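 further: z-score of nuclear minus cytoplasmic ring GR-EGFP intensity difference per well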
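Also added – dexamethasone, 1.0 µM final · Buffer or medium – tet-free, stripped-serum medium · Schedule – induction 48 h, compound 1 h, agonist 30 min · Detection – formaldehyde fixation, Hoechst nuclear stain, 10x automated fluorescence imaging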
bCat nuc transl: modulators of beta-catenin nuclear translocation. 190,000 compounds, 0.3% hits. nuclear translocation activity, % at 5 µM. HeLa beta-catenin nuclear translocation, immunofluorescence imaging;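 active means nuclear translocation activity above 50% at 5 µM, with a well cell count of 50 or more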;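 further: per-cell ratio of nuclear to cytoplasmic median beta-catenin stain intensity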
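Test system: human HeLa cells, endogenous beta-catenin. Times: 24 h compound exposure, 37°C. Measured by: beta-catenin immunofluorescence imaging with DAPI.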
CHOP inh: blocks CHOP induction under ER stress; inhibition, % at 10 µM; 220,000 compounds, 3.8% hits; CHO-K1 CHOP-promoter luciferase, tunicamycin-induced, 15-18 h;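 active means compounds that reduced the stress-induced luciferase reporter signal by more than about 70% of percent inhibition, limit read from the data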
Numbers stand for hits; n = inactive; x = no result shown; + = active, no number. Most compounds without a hit are left out; they make up all but 12% or so of the library.

SMILES	Lmaj promast	MT stabilizer	Autophagy HCS	Dynein transport	bCat nuc transl	CHOP inh
COc1cc(OC)cc(C(=O)N[C@H](C(=O)OCC(=O)Nc2ccc(C(N)=O)cc2)C(C)C)c1	56	n	n	n	x	n
COc1ccc(C(=O)Nc2nc3ccccc3s2)cc1OC	69	n	n	n	n	n
Cc1ccc(NC(=O)c2sccc2SCc2cccc(C(F)(F)F)c2)cc1	n	n	n	n	x	80.5
CCN1C(=O)c2cccc3c(NC(=O)c4ccc5c(c4)OCCO5)ccc1c23	n	n	n	n	n	n
COc1ccccc1N/C=C/c1onc(C)c1[N+](=O)[O-]	n	n	+	n	n	n
Cc1ncc([N+](=O)[O-])n1Cc1ccc(Br)cc1	90.5	n	n	n	n	n
N#Cc1c(NC(=S)NC(=O)c2ccccc2)sc2c1CCC2	n	n	n	n	x	n
O=C(O)c1ccc2c(c1)C(=O)N(c1nccs1)C2=O	x	x	x	n	n	n
Cc1cccc(OCCC(=O)Nc2ccc(F)c(F)c2)c1	n	n	n	n	n	n
COc1ccc(CCNC(=O)CSc2nnc3ccccn23)cc1	n	n	n	n	n	n
N#Cc1ccsc1NC(=O)COC(=O)c1cc2ccccc2cc1O	79.0	n	n	n	x	n
Nc1cnn(C2CCCO2)c(=O)n1 (stereo not given)	n	n	n	n	n	n
COc1ccccc1NC(=O)CN(Cc1ccco1)C(=O)c1cc2ccccc2o1	n	n	n	n	n	n
CCN(CC)CCOC(=O)c1ccc(NC(=O)C(C)NC(=O)C23CC4CC(CC(C4)C2)C3)cc1 (stereo not given)	n	n	n	n	n	n
CCN(CC)S(=O)(=O)c1cccc(NC(=O)/C=C/c2ccc([N+](=O)[O-])cc2)c1	n	n	n	n	n	n
O=C(NCC(c1cccnc1)N1CCN(c2ccccc2F)CC1)c1ccccc1 (stereo not given)	83.5	n	n	n	n	n
CCN(CC)c1nc(C)c(C(=S)Nc2cc([N+](=O)[O-])ccc2Cl)s1	n	n	+	n	x	n
COc1cc([N+](=O)[O-])c(OC)cc1SCc1n[nH]c(=S)n1-c1ccc(F)cc1	x	x	x	n	n	n
COc1cc(S(=O)(=O)Nc2cccnc2)ccc1F	n	n	n	n	n	n
COc1ccccc1NC(=O)Cn1nnc(-c2ccccc2NC(=O)c2cnccn2)n1	n	n	n	n	n	90
COc1ccc2nc(NC(=O)Nc3cccc4ccccc34)sc2c1	n	n	n	n	n	88
S=C(Nc1ccc(Br)cc1)N1CCN(C2CCCCC2)CC1	88	n	n	n	n	n
CCN(CC)C1=NS(=O)(=O)c2cc([N+](=O)[O-])ccc21	100	n	n	n	n	n
COC(=O)/C(C#N)=C1/C=Cc2ccccc2N1C	n	n	n	n	n	n
CC(=O)CSc1nnc2c3ccccc3nc(C(C)(C)C)n12	n	n	n	n	n	n
SMILES	Lmaj promast	MT stabilizer	Autophagy HCS	Dynein transport	bCat nuc transl	CHOP inh
COc1ccccc1C1CC(=O)NC(C)=C1C(=O)OC(C)C (stereo not given)	n	n	n	n	n	n
COC(=O)c1cc(N=Nc2sc(N)nc2C)cc(C(=O)OC)c1	x	x	x	n	n	80
O=C(Nc1ccccc1C(=O)Nc1nnc(C(F)(F)F)s1)c1ccccc1	x	x	x	n	n	88
COc1ccc(N=Nc2ccc(O)c3ncccc23)cc1	x	x	x	n	n	n
CCOC(=O)C1=C(N)N2C(=O)C(C)SC2=C(C(=O)OC)C1c1ccccc1OC (stereo not given)	n	n	n	n	x	82
Clc1ccc(CO/N=C/c2cccs2)cc1	x	x	x	n	n	n
CN(C)C(=O)CCc1nc(-c2ccc(C(C)(C)C)cc2)no1	n	n	n	n	n	n
O=C(CC1C(=O)CCCC1=O)c1ccccc1	n	n	n	n	n	n
CCOC(=O)C1=NN(c2ccc(C)cc2)C2(S1)SC(C(C)=O)=C(C)N2c1ccccc1 (stereo not given)	n	n	n	n	n	n
O=C(c1ccco1)N1c2ccccc2Sc2ccccc21	n	n	n	n	n	n
O=C(/C=C/c1cccc([N+](=O)[O-])c1)c1cccs1	89	n	n	n	n	n
CC(C)(C)c1cc(NC(=O)CCl)n(-c2ccccc2)n1	x	x	x	n	n	n

Bioassay records: PubChem, several laboratories
